Source: PubChem (Sanford-Burnham Center for Chemical Genomics)
STEP inh: blocks human striatal-enriched tyrosine phosphatase; P54829; recombinant STEP, OMFP fluorogenic substrate, fluorescence; inhibition, % at 20 µM; 0.25% of 360,000 active;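 active = inhibition at 20 µM, scaled per plate between control wells, above about 37%, limit read from the data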
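Assay system: isolated STEP enzyme. Buffer or medium: pH 6.0 Bis-Tris with DTT and Tween 20. Also added: fluorogenic phosphatase substrate OMFP at 25 µM final. Dosing: 20 µM, 1% DMSO. Timing: 20 min reaction, room temperature, in the dark. Measured by: fluorescence intensity, excitation 480 nm, emission 540 nm. Evaluation: normalized % inhibition.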
Scp-1 inhibitor: blocks human Scp-1 phosphatase activity; Q9GZU7; Recombinant Scp1, phosphopeptide, malachite green phosphate absorbance; inhibition, % at 20 µM; 0.88% of 340,000 active; AID 493091;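 active = inhibition above about 50% at 20 µM, limit read from the data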
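Test system: SCP-1 phosphatase catalytic domain, residues 76-261; measured by: colorimetric phosphate reagent with accelerator and stabiliser, absorbance at 630 nm; timing: enzyme reaction 45 min at room temperature, colour 5 min, stabilisation 30 min; also added: Phosphorylated 17-residue peptide substrate; compound dosing: one concentration, 20 µM, with 1.0% DMSO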
SUMO1 PPI mod: SUMO1-SIM interaction modulation; P63165; SUMO1 binding to a labelled peptide, TR-FRET, 1 h; inhibition, % at 20 µM; 0.33% of 360,000 active; AID 602429; in the data active = inhibition above about 37%
CSN inh: CSN deneddylation inhibition; Q92905; Purified CSN, SCF-Nedd8-OG deneddylation, fluorescence polarization; inhibition, % at 12.5 µM; 0.38% of 360,000 active; AID 651999;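 active = pattern-corrected inhibition above about 35%, with an unprinted fluorescence ratio check between 0.5 and 1.5, limit read from the data, passing the limit was not always enough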
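Assay system: Purified human Csn5 enzyme expressed in HEK293T cells | Amount: Enzyme 0.24 nM | Measured by: Fluorescence polarization readout | Medium: Tris/NaCl/DTT buffer, pH 7.5 | Compound dosing: One concentration, 12.5 µM, 0.25% DMSO | Times: 90 min incubation of compound, enzyme and substrate at room temperature | Control set: no-enzyme wells high, enzyme-with-substrate wells low | Read-out: % inhibition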
LMPTP block: blocks human LMPTP phosphatase; inhibition, % at 20 µM; P24666; 0.22% of 360,000 active; recombinant LMPTP-A, OMFP fluorogenic substrate, fluorescence intensity;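 active = compounds that cut the enzyme signal by at least half of the control window in the single-dose screen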
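material = LMPTP-A | quantity = 0.625 nM enzyme | reagent = OMFP substrate, 400 µM final | buffer or medium = Bis-Tris pH 6.0, DTT, detergent | detection = endpoint fluorescence intensity from OMFP dephosphorylation | dosing = single 20 µM dose | read-out basis = % inhibition relative to no-enzyme and uninhibited control wells | control set = no-enzyme and uninhibited controls | timing = 50 min at room temperature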
DNMT1 block: inhibitors of human DNMT1 | P26358 | DNMT1 molecular beacon, Hinp1I cleavage, fluorescence | inhibition (reported as % activation of signal), % at 10 µM | 0.83% of 360,000 active | AID 588458; in the data active = inhibition above about 50%
Numbers stand for hits. The list is not random: actives were taken first. Their share in the collection is about 2%.

O=c1ccc2[n+]([O-])c3ccc(O)cc3oc-2c1 was read as STEP inh inactive, Scp-1 inhibitor inactive, SUMO1 PPI mod inactive, CSN inh inactive, LMPTP block inactive and DNMT1 block 58.
`COc1ccc(N=C2S/C(=C\c3ccc(OCC(=O)O)cc3)C(=O)N2CCc2c[nH]c3ccccc23)cc1` gave STEP inh 96, Scp-1 inhibitor inactive, SUMO1 PPI mod 98, CSN inh 36, LMPTP block inactive and DNMT1 block inactive.
`Cc1ccc(S(=O)(=O)NC(CC(=O)NCC2CCCO2)c2ccccc2)cc1` (stereo not drawn) gave STEP inh inactive, Scp-1 inhibitor inactive, SUMO1 PPI mod inactive, CSN inh inactive, LMPTP block inactive and DNMT1 block inactive.
Screening COc1ccc(Nc2nc(NCc3cccs3)nc3ccsc23)cc1OC returned STEP inh inactive, SUMO1 PPI mod inactive, CSN inh inactive, LMPTP block 56 and DNMT1 block inactive.
Screening CCN1C(=NCc2ccco2)N[C@@H](c2cccc(C(F)(F)F)c2)C(C(=O)OC)=C1C returned STEP inh inactive, Scp-1 inhibitor inactive, SUMO1 PPI mod inactive, CSN inh inactive, LMPTP block inactive and DNMT1 block inactive.
Cn1ccc2c(N(Cc3ccccc3)Cc3ccccc3)cc3c(c21)C1CCC3O1 (stereo not drawn) was read as STEP inh inactive, SUMO1 PPI mod inactive, CSN inh 84.4, LMPTP block inactive and DNMT1 block inactive.
Screening COc1ccccc1Cc1c(-c2ccco2)nc2c(C)cc(Br)cn12 returned STEP inh inactive, SUMO1 PPI mod inactive, CSN inh inactive, LMPTP block inactive and DNMT1 block 62.
`Fc1ccc(CN2CCN(c3ncccn3)CC2)cc1` gave STEP inh inactive, Scp-1 inhibitor inactive, SUMO1 PPI mod inactive, CSN inh 37, LMPTP block inactive and DNMT1 block inactive.
CC(=O)c1ccccc1NCC(=O)Nc1ccc(C)cc1 was read as STEP inh inactive, Scp-1 inhibitor inactive, SUMO1 PPI mod inactive, CSN inh inactive, LMPTP block inactive and DNMT1 block inactive.
Screening COc1ccccc1C(C)NC(=O)c1ccc(NC(=O)CC2SC(N3CCCC3)=NC2=O)cc1 (stereo not drawn) returned STEP inh inactive, Scp-1 inhibitor inactive, SUMO1 PPI mod inactive, CSN inh inactive, LMPTP block inactive and DNMT1 block inactive.
For O=c1c2c3nc4ccccc4nc3n(/N=C/c3ccco3)c2ncn1CCC1=CCCCC1 the results were STEP inh inactive, Scp-1 inhibitor 88, SUMO1 PPI mod inactive, CSN inh inactive, LMPTP block inactive and DNMT1 block inactive.
For Cc1cccc(NCc2ccc(N(C)C)cc2)n1 the results were STEP inh inactive, Scp-1 inhibitor inactive, SUMO1 PPI mod inactive, CSN inh inactive, LMPTP block inactive and DNMT1 block 60.
Screening O=C(Nc1ccc2c(c1)C(=O)NC2=O)c1ccccc1 returned STEP inh inactive, Scp-1 inhibitor inactive, SUMO1 PPI mod inactive, CSN inh inactive, LMPTP block inactive and DNMT1 block inactive.
For Cc1ccc(S(=O)(=O)Nc2ccc3c(c2)CC(=O)N([C@H](C)CO)C[C@@H](C)[C@H](CN(C)S(=O)(=O)c2ccccc2)O3)cc1 the results were STEP inh inactive, Scp-1 inhibitor inactive, SUMO1 PPI mod inactive, CSN inh inactive, LMPTP block inactive and DNMT1 block inactive.
Screening Cc1ccc(N=C2NC(=O)/C(=C\c3cccs3)S2)cc1C returned STEP inh inactive, Scp-1 inhibitor inactive, SUMO1 PPI mod inactive, CSN inh inactive, LMPTP block inactive and DNMT1 block inactive.
For CCOCCCNC(=O)C1CC(=O)N(CCc2ccccc2)C1 (stereo not drawn) the results were STEP inh inactive, Scp-1 inhibitor inactive, SUMO1 PPI mod inactive, CSN inh inactive, LMPTP block inactive and DNMT1 block inactive.
Screening Clc1ccccc1Nc1nc(-c2ccncc2)nc2ccccc12 returned STEP inh inactive, Scp-1 inhibitor inactive, SUMO1 PPI mod inactive, CSN inh inactive, LMPTP block inactive and DNMT1 block inactive.
COc1cccc2oc3cc(C#Cc4ccccn4)ccc3c(=O)c12 was read as Scp-1 inhibitor 59.
